Laboratory results published in paper PMC7658073 (Clinical Pharmacokinetics, 2020).

Key:
[1] = pKa and pH-dependent solubility; type: physicochemical
CYP2B6 = assay: CYP induction in cultured human hepatocytes: CYP2B6; type: in vitro ADME; conditions: three donors, up to 10,000 μg/L (23.5 µM)
[2] = Phase I DDI study with aspirin; type: in vivo, human; conditions: with aspirin 500 mg vs vericiguat 15 mg SD alone, fasting
OAT1 = biological target: T1, OAT1 (Homo sapiens, UniProt Q4U2R8); assay: Inhibitory potency towards OAT1; type: in vitro ADME
T1 sequence (Q4U2R8 1-563): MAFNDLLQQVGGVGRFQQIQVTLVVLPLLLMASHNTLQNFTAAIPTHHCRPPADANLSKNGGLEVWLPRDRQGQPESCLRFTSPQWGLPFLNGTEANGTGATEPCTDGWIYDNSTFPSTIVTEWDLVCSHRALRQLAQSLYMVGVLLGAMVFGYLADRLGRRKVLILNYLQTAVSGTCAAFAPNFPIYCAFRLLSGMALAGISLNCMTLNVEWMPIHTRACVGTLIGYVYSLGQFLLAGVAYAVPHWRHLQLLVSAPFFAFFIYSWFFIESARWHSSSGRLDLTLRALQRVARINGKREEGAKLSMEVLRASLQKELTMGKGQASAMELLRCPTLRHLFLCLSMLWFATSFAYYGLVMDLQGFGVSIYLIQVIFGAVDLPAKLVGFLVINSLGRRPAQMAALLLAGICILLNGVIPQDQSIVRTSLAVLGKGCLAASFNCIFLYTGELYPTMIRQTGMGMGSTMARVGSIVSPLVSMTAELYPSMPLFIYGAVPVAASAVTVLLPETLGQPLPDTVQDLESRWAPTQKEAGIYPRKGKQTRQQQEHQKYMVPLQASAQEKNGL

[3] = Phase I DDI study with rifampicin; type: in vivo, human
Method in brief: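 Non-randomized, non-blinded, fixed-sequence study in healthy men. Test compound 10 mg single oral dose, fed, alone and then with rifampicin 600 mg QD orally for 9 days (pre- and co-treatment).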

[4] = biological target: T2, organic cation transporter 1 (Homo sapiens, UniProt O15245); assay: Substrate properties towards OCT1; type: in vitro ADME
T2 sequence (O15245 1-554): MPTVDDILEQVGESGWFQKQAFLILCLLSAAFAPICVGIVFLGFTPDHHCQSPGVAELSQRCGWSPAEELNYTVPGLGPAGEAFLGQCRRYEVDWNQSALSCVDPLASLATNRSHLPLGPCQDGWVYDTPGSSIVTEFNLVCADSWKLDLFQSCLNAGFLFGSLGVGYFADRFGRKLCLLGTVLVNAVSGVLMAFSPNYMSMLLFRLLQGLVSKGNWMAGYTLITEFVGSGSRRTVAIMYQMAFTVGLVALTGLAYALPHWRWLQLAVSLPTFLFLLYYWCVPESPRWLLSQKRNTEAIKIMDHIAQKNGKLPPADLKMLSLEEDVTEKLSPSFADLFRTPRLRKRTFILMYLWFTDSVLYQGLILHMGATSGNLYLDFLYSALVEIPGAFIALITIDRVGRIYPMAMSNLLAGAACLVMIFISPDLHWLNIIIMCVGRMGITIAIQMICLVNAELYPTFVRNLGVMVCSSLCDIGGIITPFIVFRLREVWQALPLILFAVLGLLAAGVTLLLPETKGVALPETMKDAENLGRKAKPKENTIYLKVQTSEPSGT

UGT2B4 = biological target: T3, UGT2B4 (Homo sapiens, UniProt P06133); assay: Inhibitory potency towards UGT isoforms: UGT2B4; type: in vitro ADME
T3 sequence (P06133 24-528): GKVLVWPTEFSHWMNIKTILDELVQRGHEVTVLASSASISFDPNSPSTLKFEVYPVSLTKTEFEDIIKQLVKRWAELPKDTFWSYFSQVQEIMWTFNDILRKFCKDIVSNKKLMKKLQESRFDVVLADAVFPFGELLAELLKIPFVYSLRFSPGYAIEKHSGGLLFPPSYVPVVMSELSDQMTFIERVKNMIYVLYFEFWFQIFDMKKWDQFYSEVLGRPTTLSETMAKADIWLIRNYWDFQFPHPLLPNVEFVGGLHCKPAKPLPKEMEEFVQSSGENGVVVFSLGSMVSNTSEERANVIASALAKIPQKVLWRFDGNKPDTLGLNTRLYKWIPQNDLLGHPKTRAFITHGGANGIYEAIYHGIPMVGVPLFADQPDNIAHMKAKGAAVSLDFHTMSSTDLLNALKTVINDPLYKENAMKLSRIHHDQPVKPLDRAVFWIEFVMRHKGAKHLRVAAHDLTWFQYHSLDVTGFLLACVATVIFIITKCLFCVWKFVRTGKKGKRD

MATE2K = MATE2K (Homo sapiens, UniProt Q86VL8); assay: Inhibitory potency towards MATE2K; type: in vitro ADME
MATE2K, sequence (Q86VL8 1-566 isoform Q86VL8-3): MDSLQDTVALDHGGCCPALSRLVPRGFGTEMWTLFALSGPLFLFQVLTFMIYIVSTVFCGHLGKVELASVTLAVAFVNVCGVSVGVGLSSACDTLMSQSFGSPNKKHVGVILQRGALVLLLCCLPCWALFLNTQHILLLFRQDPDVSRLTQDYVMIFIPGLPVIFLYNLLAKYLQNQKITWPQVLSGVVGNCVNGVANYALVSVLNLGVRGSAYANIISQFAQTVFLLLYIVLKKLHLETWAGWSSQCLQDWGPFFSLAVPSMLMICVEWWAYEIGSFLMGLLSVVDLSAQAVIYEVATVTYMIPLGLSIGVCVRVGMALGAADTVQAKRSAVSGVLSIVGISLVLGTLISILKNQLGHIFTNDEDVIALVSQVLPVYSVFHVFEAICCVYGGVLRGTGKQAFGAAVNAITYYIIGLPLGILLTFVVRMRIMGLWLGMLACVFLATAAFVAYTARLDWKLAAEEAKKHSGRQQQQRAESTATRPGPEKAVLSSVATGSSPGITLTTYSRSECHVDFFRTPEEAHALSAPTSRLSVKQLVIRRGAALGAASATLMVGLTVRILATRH

[5] = biological target: T4, organic cation transporter 2 (Homo sapiens, UniProt O15244); assay: Inhibitory potency towards OCT2; type: in vitro ADME
T4 sequence (O15244 1-555): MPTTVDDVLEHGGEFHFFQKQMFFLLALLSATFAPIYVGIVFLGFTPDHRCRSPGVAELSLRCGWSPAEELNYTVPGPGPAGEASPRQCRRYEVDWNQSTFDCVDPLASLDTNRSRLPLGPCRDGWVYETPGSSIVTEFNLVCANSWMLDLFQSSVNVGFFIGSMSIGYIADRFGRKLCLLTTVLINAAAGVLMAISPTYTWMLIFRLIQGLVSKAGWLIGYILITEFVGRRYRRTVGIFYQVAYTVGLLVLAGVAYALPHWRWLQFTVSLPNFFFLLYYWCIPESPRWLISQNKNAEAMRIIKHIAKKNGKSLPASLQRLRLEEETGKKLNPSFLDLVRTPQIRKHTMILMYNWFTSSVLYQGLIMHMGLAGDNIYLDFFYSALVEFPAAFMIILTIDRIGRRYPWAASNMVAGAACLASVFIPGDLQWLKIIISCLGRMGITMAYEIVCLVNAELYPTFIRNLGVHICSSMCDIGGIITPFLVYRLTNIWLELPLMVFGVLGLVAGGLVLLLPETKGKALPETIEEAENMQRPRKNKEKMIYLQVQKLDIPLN

[6] = with rifampicin 600 mg QD vs vericiguat 10 mg SD alone, fed

- pKa [1]: 4.7
- Induction of CYP2B6 (CYP2B6): no significant induction
- AUC of vericiguat, point estimate of treatment ratio [2]: 0.949
- Cmax of vericiguat, point estimate of treatment ratio [2]: 0.933
- IC50 (OAT1): > 5 µM
- Decrease in Cmax of vericiguat ([3]; pre- and co-treatment with rifampicin): 9%
- Decrease in AUC of vericiguat ([3]; pre- and co-treatment with rifampicin 600 mg once daily): 29%
- AUC of vericiguat, point estimate of treatment ratio [3, 6]: 0.713
- Cmax of vericiguat, point estimate of treatment ratio [3, 6]: 0.914
- Substrate of organic cation transporter 1 [4]: not a substrate
- IC50 (UGT2B4): > 50 µM
- IC50 (MATE2K): > 10 µM
- IC50 [5]: > 5 µM
Compound: COC(=O)Nc1c(N)nc(-c2nn(Cc3ccccc3F)c3ncc(F)cc23)nc1N [Vericiguat]
- pH dependence of solubility [1]: lower in neutral conditions compared with acidic conditions
